Source: ChEMBL document CHEMBL1139610, “Design, synthesis, and biological evaluation of novel 4-hydro-quinoline-3-carboxamide derivatives as an immunomodulator” (2005)

Experiments:
Assay type in all cases: functional
[1] = In vitro percent inhibition of LPS induced B-cell proliferation at the dose 1 ug/mL
Procedure, shortened: (§1)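 Splenocyte single-cell suspension (red cells lysed, 0.16 M NH4Cl-Tris), RPMI-1640 + 10% FBS, 2.5×10^6/mL; LPS 10 µg/mL stimulation with drug at final 1, 10 or 100 µg/mL, triplicate wells; cultured 72 h, 37 °C, [3H]thymidine pulse 0.5 µCi last 16 h, β-counting; %inhibition = (control mean − drug mean)/control mean.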

[2] = In vitro percent inhibition of LPS induced B-cell proliferation at the dose 10 ug/mL; procedure, shortened: as §1
[3] = In vitro percent inhibition of ConA induced T-cell proliferation at the dose 10 ug/mL
Procedure, shortened: (§2)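 Spleen cells sieved to single-cell suspension, red cells lysed with 0.16 M NH4Cl-Tris, washed, in RPMI-1640 + 10% FBS; seeded at 2.5×10^6/mL, stimulated with ConA 0.5 µg/mL, drug final 1, 10 or 100 µg/mL, triplicates; 72 h at 37 °C, [3H]thymidine 0.5 µCi for final 16 h; cpm counted; %inhibition = (control − drug)/control.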

[4] = In vitro percent inhibition of LPS induced B-cell proliferation at the dose 100 ug/mL; procedure, shortened: as §1
[5] = In vitro percent inhibition of ConA induced T-cell proliferation at the dose 100 ug/mL; procedure, shortened: as §2
[6] = In vitro percent inhibition of ConA induced T-cell proliferation at the dose 1 ug/mL; procedure, shortened: as §2
[7] = molecular target: T1, Tumor necrosis factor (Mus musculus) (UniProt P06804); experiment: In vitro percent inhibition of tumor necrosis factor, alpha secreted by macrophage at the dose 1 ug/mL
T1 sequence (whole entry): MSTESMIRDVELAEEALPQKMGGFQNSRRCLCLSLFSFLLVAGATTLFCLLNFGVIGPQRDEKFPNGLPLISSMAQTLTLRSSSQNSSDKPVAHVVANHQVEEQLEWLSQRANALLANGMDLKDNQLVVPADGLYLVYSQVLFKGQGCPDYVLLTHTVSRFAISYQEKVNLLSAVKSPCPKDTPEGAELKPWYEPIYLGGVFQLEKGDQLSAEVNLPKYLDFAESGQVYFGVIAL
Procedure, shortened: (§3)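 RAW264.7 macrophages in RPMI 1640 with 10% FCS, 2 mM glutamine, gentamycin; seeded 2×10^5/mL, grown ~3 days to confluence at 37 °C, 5% CO2; LPS 10 µg/mL plus drug at final 1, 10 or 100 µg/mL for 24 h; supernatant TNF-α by ELISA; %inhibition = (control mean − drug mean)/control mean.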

[8] = molecular target: T1, Tumor necrosis factor (Mus musculus); experiment: In vitro percent inhibition of tumor necrosis factor, alpha secreted by macrophage at the dose 10 ug/mL; procedure, shortened: as §3
[9] = molecular target: T1, Tumor necrosis factor (Mus musculus); experiment: In vitro percent inhibition of tumor necrosis factor, alpha secreted by macrophage at the dose 100 ug/mL; procedure, shortened: as §3

## CSc1ccc2ncc(C(=O)N(C)c3ccccc3)c(O)c2c1
[1]
  inhibition at 1 µg/mL: -47%
[2]
  inhibition at 10 µg/mL: -144%
[3]
  inhibition at 10 µg/mL: -155%
[4]
  inhibition at 100 µg/mL: 65.6%
[5]
  inhibition at 100 µg/mL: 96.3%

## CSc1ccc2c(O)c(C(=O)NCCN(C)C)cnc2c1
[6]
  inhibition at 1 µg/mL: 30.3%
[3]
  inhibition at 10 µg/mL: 38.5%
[5]
  inhibition at 100 µg/mL: 100%

## CN(C)CCNC(=O)c1cnc2cc(Cl)ccc2c1O
[6]
  inhibition at 1 µg/mL: 14%
[3]
  inhibition at 10 µg/mL: 33.7%
[5]
  inhibition at 100 µg/mL: 99.9%

## O=C(O)c1ccc(NC(=O)c2cnc3ccccc3c2O)cc1
[7]
  inhibition: 31.2%
[8]
  inhibition: 5.61%
[9]
  inhibition: 27.5%
[1]
  inhibition at 1 µg/mL: -1.94%
[6]
  inhibition at 1 µg/mL: 28.6%
[2]
  inhibition at 10 µg/mL: 4.33%
[3]
  inhibition at 10 µg/mL: 38.8%
[4]
  inhibition at 100 µg/mL: 28%
[5]
  inhibition at 100 µg/mL: -20.9%

## O=C(NCCO)c1cnc2cc(Cl)ccc2c1O
[8]
  inhibition: 6.06%
[9]
  inhibition: 77.7%
[1]
  inhibition at 1 µg/mL: 21.3%
[6]
  inhibition at 1 µg/mL: 42.5%
[2]
  inhibition at 10 µg/mL: 29.1%
[3]
  inhibition at 10 µg/mL: 49.8%
[4]
  inhibition at 100 µg/mL: 53.3%
[5]
  inhibition at 100 µg/mL: 93.8%

## CN(C)CCNC(=O)c1cnc2cc(F)ccc2c1O
[6]
  inhibition at 1 µg/mL: -24.6%
[3]
  inhibition at 10 µg/mL: -9%
[5]
  inhibition at 100 µg/mL: 87.2%

## O=C(O)c1ccc2ncc(C(=O)Nc3cccc(Cl)c3)c(O)c2c1
[1]
  inhibition at 1 µg/mL: 78.5%
[6]
  inhibition at 1 µg/mL: 87.6%
[2]
  inhibition at 10 µg/mL: 94.3%
[3]
  inhibition at 10 µg/mL: 84.8%
[4]
  inhibition at 100 µg/mL: 94.7%
[5]
  inhibition at 100 µg/mL: 73.4%

## Cc1ccc2ncc(C(=O)NCCN(C)C)c(O)c2c1
[6]
  inhibition at 1 µg/mL: -27.5%
[3]
  inhibition at 10 µg/mL: -11.2%
[5]
  inhibition at 100 µg/mL: 94.9%

## CN(C(=O)c1c(O)c2ccccc2n(C)c1=O)c1ccccc1 [ROQUINIMEX]
[7]
  inhibition: 9.95%
[8]
  inhibition: 18.2%
[9]
  inhibition: 27.3%
[1]
  inhibition at 1 µg/mL: 0%
[6]
  inhibition at 1 µg/mL: 58.1%
[2]
  inhibition at 10 µg/mL: 24.6%
[3]
  inhibition at 10 µg/mL: 70.6%
[4]
  inhibition at 100 µg/mL: 62.7%
[5]
  inhibition at 100 µg/mL: 78.5%

## CSc1ccc2c(O)c(C(=O)N(C)c3ccccc3)cnc2c1
[7]
  inhibition: 14.6%
[8]
  inhibition: 22.2%
[9]
  inhibition: 52.7%
[1]
  inhibition at 1 µg/mL: 31.1%
[6]
  inhibition at 1 µg/mL: 26.2%
[2]
  inhibition at 10 µg/mL: 17%
[3]
  inhibition at 10 µg/mL: 11.8%
[4]
  inhibition at 100 µg/mL: 83.5%
[5]
  inhibition at 100 µg/mL: 76%

## CN(C(=O)c1cnc2cc(Cl)ccc2c1O)c1ccccc1
[7]
  inhibition: 18.6%
[8]
  inhibition: 5.61%
[9]
  inhibition: 25.6%
[1]
  inhibition at 1 µg/mL: -4.33%
[6]
  inhibition at 1 µg/mL: -24.7%
[2]
  inhibition at 10 µg/mL: -26.7%
[3]
  inhibition at 10 µg/mL: -27.6%
[4]
  inhibition at 100 µg/mL: 14.1%
[5]
  inhibition at 100 µg/mL: 41.2%

## CCCN(CCC)C(=O)c1cnc2cc(Cl)ccc2c1O
[7]
  inhibition: 14.7%
[8]
  inhibition: 18.4%
[9]
  inhibition: -4.03%
[1]
  inhibition at 1 µg/mL: -3.57%
[6]
  inhibition at 1 µg/mL: 42.1%
[2]
  inhibition at 10 µg/mL: 18.1%
[3]
  inhibition at 10 µg/mL: 49.5%
[4]
  inhibition at 100 µg/mL: 12.6%
[5]
  inhibition at 100 µg/mL: 51.2%

## CCN(C(=O)c1cnc2c(C)cc(C)cc2c1O)c1ccccc1
[7]
  inhibition: 46.3%
[8]
  inhibition: 29.7%
[9]
  inhibition: 47.6%
[1]
  inhibition at 1 µg/mL: 4.49%
[6]
  inhibition at 1 µg/mL: 31.9%
[2]
  inhibition at 10 µg/mL: 36%
[3]
  inhibition at 10 µg/mL: 35.5%
[4]
  inhibition at 100 µg/mL: 87.5%
[5]
  inhibition at 100 µg/mL: 64.2%

## CN(C)CCNC(=O)c1cnc2ccccc2c1O
[6]
  inhibition at 1 µg/mL: -14.4%
[3]
  inhibition at 10 µg/mL: -6.94%
[5]
  inhibition at 100 µg/mL: 73.6%

## COc1ccc2c(O)c(C(=O)NCC(C)(C)CN(C)C)cnc2c1
[1]
  inhibition at 1 µg/mL: 48.8%
[6]
  inhibition at 1 µg/mL: 32.6%
[2]
  inhibition at 10 µg/mL: 72.3%
[3]
  inhibition at 10 µg/mL: 29.4%
[4]
  inhibition at 100 µg/mL: 91.6%
[5]
  inhibition at 100 µg/mL: 98.5%

## CSc1cccc2c(O)c(C(=O)NCCN(C)C)cnc12
[6]
  inhibition at 1 µg/mL: 32%
[3]
  inhibition at 10 µg/mL: 69.1%
[5]
  inhibition at 100 µg/mL: 99.9%

## CN(C(=O)c1cnc2cc(C(F)(F)F)ccc2c1O)c1ccccc1
[8]
  inhibition: -5.45%
[9]
  inhibition: -3.57%
[1]
  inhibition at 1 µg/mL: 39.8%
[6]
  inhibition at 1 µg/mL: 54.7%
[2]
  inhibition at 10 µg/mL: 6.41%
[3]
  inhibition at 10 µg/mL: 4.11%
[4]
  inhibition at 100 µg/mL: 64.9%
[5]
  inhibition at 100 µg/mL: 93.6%

## COc1ccc2c(O)c(C(=O)N(C)c3ccccc3)cnc2c1
[7]
  inhibition: 12.1%
[8]
  inhibition: 35.7%
[9]
  inhibition: 35.7%
[1]
  inhibition at 1 µg/mL: 41.3%
[6]
  inhibition at 1 µg/mL: 36.5%
[2]
  inhibition at 10 µg/mL: 24.9%
[3]
  inhibition at 10 µg/mL: 29.3%
[4]
  inhibition at 100 µg/mL: 57.5%
[5]
  inhibition at 100 µg/mL: 53.7%
